In ChEMBL document CHEMBL5303300, “EUbOPEN Chemogenomics Library - Multiplex” (2023):
Where “and” joins values, the source holds several entries; their conditions need not be identical. Equal values may be shown once.

Tested on: U2OS
Experiment: Multiplex assay against U2OS
Format: toxicity, cell-based
Details: human, number of replicates 2
Summary of the method: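 Phenotypes for tubulin, mitochondrial mass and membrane permeability are expressed as per cents of healthy-nucleus cells. Cells were stained live at seeding with Hoechst33342, BioTracker Green Microtubule Cytoskeleton Dye, MitoTracker Red and Annexin V Alexa Fluor 680, then imaged after compound addition on a CQ1 microscope at 37°C and 5% CO2. Machine-learning gating in CellPathfinder separated Hoechst high-intensity objects from normal cells, divided normal cells by nuclear state (healthy, pyknosed, fragmented) and divided pyknosed cells into mitotic or apoptotic.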

[1] = 12 h, 1 µM, compound concentration 1 uM
[2] = 12 h, 10 µM, compound concentration 10 uM
[3] = 24 h, 1 µM, compound concentration 1 uM
[4] = 24 h, 10 µM, compound concentration 10 uM
[5] = 48 h, 1 µM, compound concentration 1 uM
[6] = 48 h, 10 µM, compound concentration 10 uM

## C[C@@H](Oc1cc(-n2cnc3ccc(OC4CCN(C)CC4)cc32)sc1C(N)=O)c1ccccc1Cl [GSK-579289A]
[1]
  Population Apoptotic (%): 100% and 47%
  Population Fragmented Nuclei (%): 4% and 6%
  Population Healthy Nuclei (%): 78%
  Population Hoechst High Intensity Objects (%): 0%
  Population Membrane Permeable-Phenotype (%): 24% and 17%
  Population Normal (%): 100% and 99%
  Population Pyknosed Nuclei (%): 16% and 15%
  Population Tubulin-Different-Phenotype (%): 33% and 43%
[2]
  Population Apoptotic (%): 78% and 61%
  Population Fragmented Nuclei (%): 9% and 23%
  Population Healthy Nuclei (%): 64% and 47%
  Population Hoechst High Intensity Objects (%): 2% and 0%
  Population Membrane Permeable-Phenotype (%): 55% and 27%
  Population Mitochondria Different-Phenotype (%): 69% and 72%
  Population Mitotic Cells (%): 22% and 38%
  Population Normal (%): 97% and 100%
  Population Pyknosed Nuclei (%): 26% and 28%
  Population Tubulin-Different-Phenotype (%): 97% and 95%
[3]
  Population Apoptotic (%): 100% and 78%
  Population Fragmented Nuclei (%): 9% and 4%
  Population Healthy Nuclei (%): 84% and 76%
  Population Hoechst High Intensity Objects (%): 0%
  Population Membrane Permeable-Phenotype (%): 14% and 23%
  Population Mitotic Cells (%): 0% and 21%
  Population Normal (%): 100% and 99%
  Population Pyknosed Nuclei (%): 6% and 18%
  Population Tubulin-Different-Phenotype (%): 33% and 46%
[4]
  Population Apoptotic (%): 78% and 81%
  Population Fragmented Nuclei (%): 8% and 5%
  Population Healthy Nuclei (%): 41% and 52%
  Population Hoechst High Intensity Objects (%): 4% and 0%
  Population Membrane Permeable-Phenotype (%): 52% and 83%
  Population Mitochondria Different-Phenotype (%): 84% and 67%
  Population Mitotic Cells (%): 21% and 18%
  Population Normal (%): 95% and 99%
  Population Pyknosed Nuclei (%): 50% and 41%
  Population Tubulin-Different-Phenotype (%): 100% and 98%
[5]
  Population Apoptotic (%): 95% and 75%
  Population Healthy Nuclei (%): 60% and 55%
  Population Hoechst High Intensity Objects (%): 0%
  Population Membrane Permeable-Phenotype (%): 33% and 19%
  Population Normal (%): 100%
  Population Pyknosed Nuclei (%): 31% and 21%
  Population Tubulin-Different-Phenotype (%): 56% and 38%
[6]
  Population Apoptotic (%): 100% and 95%
  Population Fragmented Nuclei (%): 9% and 12%
  Population Healthy Nuclei (%): 19% and 12%
  Population Hoechst High Intensity Objects (%): 4%
  Population Membrane Permeable-Phenotype (%): 100% and 95%
  Population Mitochondria Different-Phenotype (%): 50% and 70%
  Population Mitotic Cells (%): 0% and 4%
  Population Normal (%): 95%
  Population Pyknosed Nuclei (%): 70% and 74%
  Population Tubulin-Different-Phenotype (%): 100% and 95%

## C=CC(=O)Nc1ccc2[nH]c(=O)n(C3CCN(Cc4ccc(-c5ccc6c(c5)NC(=O)CO6)cc4)CC3)c2c1 [RL2578]
[1]
  Population Fragmented Nuclei (%): 5% and 4%
  Population Healthy Nuclei (%): 66% and 83%
  Population Hoechst High Intensity Objects (%): 0%
  Population Mitochondria Different-Phenotype (%): 4% and 0%
  Population Normal (%): 100%
  Population Pyknosed Nuclei (%): 27% and 11%
  Population Tubulin-Different-Phenotype (%): 58% and 84%
[2]
  Population Apoptotic (%): 66%
  Population Fragmented Nuclei (%): 18% and 9%
  Population Healthy Nuclei (%): 57% and 80%
  Population Hoechst High Intensity Objects (%): 0%
  Population Membrane Permeable-Phenotype (%): 13% and 7%
  Population Mitochondria Different-Phenotype (%): 13% and 30%
  Population Mitotic Cells (%): 33%
  Population Normal (%): 100%
  Population Pyknosed Nuclei (%): 23% and 9%
  Population Tubulin-Different-Phenotype (%): 31% and 46%
[3]
  Population Apoptotic (%): 85% and 74%
  Population Fragmented Nuclei (%): 8% and 4%
  Population Healthy Nuclei (%): 75% and 86%
  Population Hoechst High Intensity Objects (%): 0%
  Population Membrane Permeable-Phenotype (%): 11% and 1%
  Population Mitochondria Different-Phenotype (%): 8% and 2%
  Population Mitotic Cells (%): 14% and 25%
  Population Normal (%): 100%
  Population Pyknosed Nuclei (%): 15% and 9%
  Population Tubulin-Different-Phenotype (%): 76% and 87%
[4]
  Population Apoptotic (%): 61% and 54%
  Population Fragmented Nuclei (%): 9% and 8%
  Population Healthy Nuclei (%): 54% and 78%
  Population Hoechst High Intensity Objects (%): 1% and 0%
  Population Membrane Permeable-Phenotype (%): 0% and 5%
  Population Mitotic Cells (%): 38% and 45%
  Population Normal (%): 98% and 99%
  Population Pyknosed Nuclei (%): 35% and 12%
  Population Tubulin-Different-Phenotype (%): 39% and 47%
[5]
  Population Apoptotic (%): 83% and 70%
  Population Healthy Nuclei (%): 68% and 90%
  Population Hoechst High Intensity Objects (%): 0%
  Population Membrane Permeable-Phenotype (%): 8% and 0%
  Population Mitochondria Different-Phenotype (%): 4% and 0%
  Population Mitotic Cells (%): 16% and 30%
  Population Normal (%): 100%
  Population Pyknosed Nuclei (%): 16% and 6%
  Population Tubulin-Different-Phenotype (%): 80% and 84%
[6]
  Population Apoptotic (%): 76% and 68%
  Population Fragmented Nuclei (%): 13% and 10%
  Population Healthy Nuclei (%): 53% and 70%
  Population Hoechst High Intensity Objects (%): 0% and 1%
  Population Membrane Permeable-Phenotype (%): 10% and 5%
  Population Mitochondria Different-Phenotype (%): 7% and 18%
  Population Mitotic Cells (%): 23% and 31%
  Population Normal (%): 100% and 98%
  Population Pyknosed Nuclei (%): 32% and 19%
  Population Tubulin-Different-Phenotype (%): 71% and 59%

## CNC(=O)c1c(F)cccc1Nc1nc(Nc2cc3c(cc2OC)CCN3C(=O)CN(C)C)nc2[nH]ccc12
[1]
  Population Apoptotic (%): 57% and 62%
  Population Healthy Nuclei (%): 60% and 80%
  Population Hoechst High Intensity Objects (%): 0%
  Population Membrane Permeable-Phenotype (%): 0% and 7%
  Population Mitochondria Different-Phenotype (%): 0% and 8%
  Population Mitotic Cells (%): 42% and 37%
  Population Normal (%): 100%
  Population Pyknosed Nuclei (%): 13% and 15%
  Population Tubulin-Different-Phenotype (%): 80% and 46%
[2]
  Population Apoptotic (%): 46% and 60%
  Population Healthy Nuclei (%): 33% and 35%
  Population Hoechst High Intensity Objects (%): 0% and 2%
  Population Mitotic Cells (%): 53% and 39%
  Population Normal (%): 100% and 97%
  Population Tubulin-Different-Phenotype (%): 57% and 75%
  Total Cell Count: 815 and 281
[3]
  Population Apoptotic (%): 46% and 59%
  Population Healthy Nuclei (%): 55% and 80%
  Population Hoechst High Intensity Objects (%): 0%
  Population Membrane Permeable-Phenotype (%): 0% and 3%
  Population Mitochondria Different-Phenotype (%): 0% and 7%
  Population Mitotic Cells (%): 53% and 40%
  Population Normal (%): 100%
  Population Pyknosed Nuclei (%): 25% and 15%
  Population Tubulin-Different-Phenotype (%): 87% and 50%
[4]
  Population Apoptotic (%): 72% and 83%
  Population Healthy Nuclei (%): 32% and 23%
  Population Hoechst High Intensity Objects (%): 0% and 1%
  Population Mitotic Cells (%): 27% and 16%
  Population Normal (%): 100% and 98%
  Population Tubulin-Different-Phenotype (%): 62% and 78%
[5]
  Population Apoptotic (%): 72% and 78%
  Population Healthy Nuclei (%): 61% and 82%
  Population Hoechst High Intensity Objects (%): 1% and 0%
  Population Membrane Permeable-Phenotype (%): 2% and 4%
  Population Mitochondria Different-Phenotype (%): 2% and 5%
  Population Mitotic Cells (%): 27% and 22%
  Population Normal (%): 98% and 100%
  Population Pyknosed Nuclei (%): 23% and 14%
  Population Tubulin-Different-Phenotype (%): 91% and 62%
[6]
  Population Apoptotic (%): 95% and 94%
  Population Hoechst High Intensity Objects (%): 0% and 1%
  Population Mitotic Cells (%): 4% and 5%
  Population Normal (%): 100% and 98%
  Population Tubulin-Different-Phenotype (%): 64% and 80%
